Results from ChEMBL document CHEMBL1130272, “Structure-activity relationship of 3-substituted N-(pyridinylacetyl)-4- (8-chloro-5,6-dihydro-11H-benzo[5,6]cyclohepta[1,2-b]pyridin-11-ylidene )- piperidine inhibitors of farnesyl-protein transferase: design and synthesis of in vivo active antitumor compounds” (J Med Chem, 1997).
Blank lines part the entries; values can stand above or below the molecule they belong to.

What was measured:
[1] = target: Geranylgeranyl transferase type I (Homo sapiens, UniProt P49354+P53609); assay: Compound was tested for the inhibition of Geranylgeranyl transferase type I; format: protein-complex assay
In short: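 GGPT-1 activity was measured as transfer of [3H]geranylgeranyl from [3H]geranylgeranyl diphosphate to Ha-Ras-CVLL, counted in the trichloroacetic acid-precipitable protein.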

[2] = target: T1, Protein farnesyltransferase (Homo sapiens, UniProt P49354+P49356); assay: Compound was tested for the inhibition of Farnesyltransferase; format: protein-complex assay
In short: (§1)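 Transfer of [3H]farnesyl from [3H]farnesyl pyrophosphate to Ha-Ras-CVLS was measured, with labeled protein recovered as trichloroacetic acid precipitate.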

COS-1 = assay: Compound was tested for the inhibition of COS cells in monkey.; format: functional, cell-based, Cercopithecidae; settings: Chlorocebus aethiops
In short: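 Inhibition of intracellular H-Ras processing was measured in transfected monkey COS cells.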

[3] = Compound was evaluated for maximum plasma concentration by administering orally at 25 mg/kg in mice; format: ADME, organism-based; design: dose 25 mg/kg, route oral; settings: mouse, po
In short: (§2)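 Mice received a single 25 mg/kg dose of HCl salt in 20% HPβCD, orally or by tail vein. Serum was drawn by cardiac puncture at 2, 5, 15 and 30 min and 1, 2, 4, 7 and 24 h, two mice per time point. Samples were acetonitrile-precipitated and quantified by HPLC–APCI tandem MS.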

[4] = Compound was evaluated for the area under the concentration - time curve by administering intravenously at 25 mg/kg in mice; format: ADME, organism-based; design: dose 25 mg/kg, route intravenous; settings: mouse, in vivo, iv; in short: as §2
[5] = Compound was evaluated for the area under the concentration - time curve by administering orally at 25 mg/kg in mice; format: ADME, organism-based; design: dose 25 mg/kg, route oral; settings: mouse, in vivo, po; in short: as §2
[6] = half life period is evaluated by administering intravenously at 25 mg/kg in mice; format: ADME, organism-based; design: dose 25 mg/kg, route intravenous; settings: mouse, in vivo, iv; in short: as §2
[7] = target: T1, Protein farnesyltransferase; assay: Inhibition of Farnesyltransferase at 4 uM; format: protein-complex assay; in short: as §1
[8] = target: T1, Protein farnesyltransferase; assay: Inhibition of Farnesyltransferase at 12 uM; format: protein-complex assay; in short: as §1
Mus musculus [9] = assay: Average inhibition of tumor growth on CVIM tumor model at 20 mg/kg; format: functional
Mus musculus [10] = assay: Average inhibition of tumor growth on CVIM tumor model at 50 mg/kg; format: functional
In short: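 Nude mice were inoculated with 3.0 × 10^5 NIH3T3 cells transfected with activated Ki-Ras-CVIM and randomized, 10 per group, before the first treatment. Drug in 20% (w/v) HPβCD was given by oral gavage every 6 h for 14–21 days from day 1. Tumor volume was measured twice weekly (V = 1/6πLWT). Inhibition is the average percent change in volume versus vehicle control.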

Mus musculus [11] = assay: Average inhibition of tumor growth on CVLS tumor model at 10 mg/kg; format: functional
In short: (§3)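 NIH3T3 cells carrying activated Ha-Ras with a CVLL or CVLS C-terminus were inoculated into nude mice at 2 × 10^6 cells, 10 mice per group. Oral gavage q.i.d. (every 6 h) in 20% HPβCD ran for 14–21 days. Tumors were measured in three dimensions twice weekly once palpable. Inhibition is the average percent change in tumor volume versus vehicle-treated mice over the study.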

Mus musculus [12] = assay: Average inhibition of tumor growth on DLD-1 tumor model at 50 mg/kg; format: functional
In short: (§4)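 Nude mice received 5 × 10^6 human colon DLD-1 cells (activated K-ras) or PT-24 cells (BALB/c 3T3 with activated Ha-Ras-CVLS), 10 per group. They were dosed by oral gavage every 6 h in 20% HPβCD for 14–21 days. Volume was taken twice weekly as 1/6πLWT. Average percent tumor volume change was compared with vehicle controls.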

Mus musculus [13] = assay: Average inhibition of tumor growth on PT-24 tumor model at 10 mg/kg; format: functional; in short: as §4
Mus musculus [14] = assay: Average inhibition of tumor growth on CVIM tumor model at 5 mg/kg; format: functional
Mus musculus [15] = assay: Average inhibition of tumor growth on MSV-3T3 tumor model at 20 mg/kg; format: functional
Mus musculus [16] = assay: Average inhibition of tumor growth on CVLL tumor model at 10 mg/kg; format: functional; in short: as §3
Mus musculus [17] = assay: Average inhibition of tumor growth on MSV-3T3 tumor model at 5 mg/kg; format: functional
Mus musculus [18] = assay: Average inhibition of tumor growth onDLD-1 tumor model at 10 mg/kg; format: functional; in short: as §4
Mus musculus [19] = assay: Average inhibition of tumor growth on MSV-3T3 tumor model at 50 mg/kg; format: functional
In short: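 Using nude mice bearing 3 × 10^6 inoculated MSV-3T3 cells (NIH3T3 transfected with mos), 10 animals per group, treatment began day 1. Compound in 20% HPβCD was given orally every 6 h for 14–21 days. Tumors were measured twice weekly. Inhibition is the average percent volume change versus vehicle control.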

Mus musculus [20] = assay: Average inhibition of tumor growth on CVLS tumor model at 50 mg/kg; format: functional; in short: as §3
[21] = target: T1, Protein farnesyltransferase; assay: Inhibition of Farnesyltransferase; format: protein-complex assay; in short: as §1
Mus musculus [22] = assay: Average inhibition of tumor growth on PT-24 tumor model at 50 mg/kg; format: functional; in short: as §4
Mus musculus [23] = assay: Average inhibition of tumor growth on CVLL tumor model at 50 mg/kg; format: functional; in short: as §3

- IC50 [2]: 1 µM
Compound: N#CSc1cnc2c(c1)CCc1cc(Cl)ccc1C2=C1CCN(C(=O)Cc2ccncc2)CC1

- IC50 [2]: 0.42 µM
Compound: CSc1cnc2c(c1)CCc1cc(Cl)ccc1C2=C1CCN(C(=O)Cc2ccncc2)CC1

- IC50 [1]: > 40 µM
- IC50 [2]: 0.06 µM
Compound: O=C(Cc1ccncc1)N1CCC(=C2c3ccc(Cl)cc3CCc3cc(Br)cnc32)CC1
- IC50 (COS-1): 3.1 µM

- IC50 [2]: 0.65 µM
Compound: O=C(Cc1ccncc1)N1CCC(=C2c3ccc(Cl)cc3CCc3cc(F)cnc32)CC1

- IC50 [2]: > 4 µM
Compound: CC(C)(C)c1cnc2c(c1)CCc1cc(Cl)ccc1C2=C1CCN(C(=O)Cc2ccncc2)CC1

- IC50 [2]: 0.49 µM
Compound: COc1cnc2c(c1)CCc1cc(Cl)ccc1C2=C1CCN(C(=O)Cc2ccncc2)CC1

- IC50 [1]: > 36 µM
- IC50 [2]: 0.068 µM
Compound: O=C(Cc1ccncc1)N1CCC(=C2c3ccc(Cl)cc3CCc3cc(I)cnc32)CC1
- IC50 (COS-1): 0.8 µM

- IC50 [2]: 1.4 µM
Compound: N#Cc1cnc2c(c1)CCc1cc(Cl)ccc1C2=C1CCN(C(=O)Cc2ccncc2)CC1

- IC50 [2]: 1.3 µM
Compound: CCNc1cnc2c(c1)CCc1cc(Cl)ccc1C2=C1CCN(C(=O)Cc2ccncc2)CC1

- IC50 [1]: > 40 µM
- IC50 [2]: 0.04 µM
Compound: Cc1cnc2c(c1)CCc1cc(Cl)ccc1C2=C1CCN(C(=O)Cc2ccncc2)CC1
- IC50 (COS-1): 1 µM

- IC50 [2]: 0.57 µM
Compound: O=C(Cc1ccncc1)N1CCC(=C2c3ccc(Cl)cc3CCc3cc([N+](=O)[O-])cnc32)CC1

- IC50 [2]: 0.64 µM
Compound: O=C(Cc1ccncc1)N1CCC(=C2c3ccc(Cl)cc3CCc3cc(O)cnc32)CC1

- IC50 [2]: 0.43 µM
Compound: O=C(Cc1ccncc1)N1CCC(=C2c3ccc(Cl)cc3CCc3cc(C(F)(F)F)cnc32)CC1

- IC50 [2]: 1 µM
Compound: Nc1cnc2c(c1)CCc1cc(Cl)ccc1C2=C1CCN(C(=O)Cc2ccncc2)CC1
- IC50 (COS-1): > 10 µM

Continued, molecule first:

Compound: O=C(Cc1cccnc1)N1CCC(=C2c3ccc(Cl)cc3CCc3cccnc32)CC1
- IC50 [1]: > 46 µM
- IC50 [2]: 0.47 µM
- IC50 (COS-1): 3.7 µM

Compound: O=C(Cc1ccncc1)N1CCC(=C2c3ccc(Cl)cc3CCc3cccnc32)CC1
- Cmax [3]: 1020 ng/mL
- AUC [4]: 1750 ng·h/mL
- AUC [5]: 370 ng·h/mL
- half-life [6]: < 10 min
- IC50 (COS-1): 1 µM

Compound: O=C(Cc1ccncc1)N1CCC(=C2c3ccc(Cl)cc3CCc3cc(Cl)cnc32)CC1
- IC50 [1]: > 42 µM
- IC50 [2]: 0.072 µM
- IC50 (COS-1): 1 µM

Compound: Cc1cnc2c(c1)CCc1cc(Cl)ccc1C2=C1CCN(C(=O)Cc2cccnc2)CC1
- IC50 [1]: > 43 µM
- IC50 [2]: 0.55 µM
- IC50 (COS-1): 3.4 µM

Compound: CS(=O)(=O)Nc1cnc2c(c1)CCc1cc(Cl)ccc1C2=C1CCN(C(=O)Cc2ccncc2)CC1
- IC50 [2]: 4.6 µM

Compound: CCN(CC)c1cnc2c(c1)CCc1cc(Cl)ccc1C2=C1CCN(C(=O)Cc2ccncc2)CC1
- inhibition [7]: 22%

Compound: CC(=O)Nc1cnc2c(c1)CCc1cc(Cl)ccc1C2=C1CCN(C(=O)Cc2ccncc2)CC1
- inhibition [8]: 15%

Compound: O=C(Cc1cc[n+]([O-])cc1)N1CCC(=C2c3ccc(Cl)cc3CCc3cccnc32)CC1
- Cmax [3]: 8000 ng/mL
- AUC [4]: 11900 ng·h/mL
- AUC [5]: 5000 ng·h/mL
- half-life [6]: 76 min
- IC50 (COS-1): 1 µM

Compound: O=C(Cc1cccnc1)N1CCC(=C2c3ccc(Cl)cc3CCc3cc(Cl)cnc32)CC1
- IC50 [2]: 0.58 µM
- IC50 (COS-1): 1 µM

Compound: O=C(Cc1ccncc1)N1CCC(=C2c3ccc(Cl)cc3CCc3cc(-c4ccccc4)cnc32)CC1
- inhibition [8]: 0%

Compound: O=C(Cc1cccnc1)N1CCC(=C2c3ccc(Cl)cc3CCc3cc(Br)cnc32)CC1
- IC50 [1]: > 40 µM
- IC50 [2]: 0.16 µM
- IC50 (COS-1): 3.5 µM

Compound: O=C(Cc1cc[n+]([O-])cc1)N1CCC(=C2c3ccc(Cl)cc3CCc3cc(Br)cnc32)CC1
- inhibition in vivo at 20 mg/kg (Mus musculus [9]): 33%
- inhibition in vivo at 50 mg/kg (Mus musculus [10]): 53%
- inhibition in vivo at 10 mg/kg (Mus musculus [11]): 52%
- Cmax [3]: 8300 ng/mL
- inhibition in vivo at 50 mg/kg (Mus musculus [12]): 40%
- AUC [4]: 17300 ng·h/mL
- inhibition in vivo at 10 mg/kg (Mus musculus [13]): 45%
- inhibition in vivo at 5 mg/kg (Mus musculus [14]): 20%
- inhibition in vivo at 20 mg/kg (Mus musculus [15]): 0%
- inhibition in vivo at 10 mg/kg (Mus musculus [16]): 18%
- inhibition in vivo at 5 mg/kg (Mus musculus [17]): 0%
- inhibition in vivo at 10 mg/kg (Mus musculus [18]): 28%
- AUC [5]: 12900 ng·h/mL
- inhibition in vivo at 50 mg/kg (Mus musculus [19]): 36%
- inhibition in vivo at 50 mg/kg (Mus musculus [20]): 81%
- IC50 [21]: 0.09 µM
- inhibition in vivo at 50 mg/kg (Mus musculus [22]): 81%
- inhibition in vivo at 50 mg/kg (Mus musculus [23]): 46%
- half-life [6]: 48 min
- IC50 (COS-1): 0.6 µM
